Values after ≈ are worked out from the molar mass of the structure shown. Active and inactive are the calls of the source. The calls are words filed in the database; no cut-off is given here.
Assays:
Fusarium proliferatum [1] = assay: Fungistatic activity against Fusarium proliferatum at 30 uM after 72 hrs by microtiter plate assay; type: functional, organism-based
How it was run: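 Conidia come from 7-day potato dextrose agar cultures, filtered and set photometrically (625 nm) to 3 × 10^5 conidia/mL. They are exposed to compound at 30 µM in 96-well microdilution broth at 24 ± 1 °C under a 12 h photoperiod. After 72 h, 20 µL per well is subcultured on drug-free potato dextrose agar at 28 °C for 3 days. No regrowth is scored fungicidal; regrowth is scored fungistatic.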

Fusarium solani [2] = assay: Fungicidal activity against Fusarium solani at 30 uM after 72 hrs by microtiter assay; type: functional, organism-based
How it was run: (§1)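 After 72 h of microtiter broth exposure at 30 µM, 20 µL from each well was plated onto compound-free potato dextrose agar and incubated 3 days at 28 °C. No regrowth was scored fungicidal; regrowth was scored fungistatic.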

Fusarium oxysporum [3] = assay: Fungicidal activity against Fusarium oxysporum at 30 uM after 72 hrs by microtiter plate assay; type: functional, organism-based; how it was run: as §1
Cryptococcus neoformans = assay: Antimicrobial activity against Cryptococcus neoformans ATCC 90113; type: functional, organism-based
Hs-578T = assay: Cytotoxicity against human HS578T cells; type: functional
How it was run: (§2)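 NCI Developmental Therapeutics Program cell panel. GI50 is the concentration that reduces growth of treated cells to half that of untreated controls. TGI is the concentration that completely halts growth.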

Fusarium oxysporum [4] = assay: Antimicrobial activity against Fusarium oxysporum at 3 uM after 48 hrs by microtiter assay; type: functional
How it was run: (§3)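 96-well microdilution broth assay with conidia (3 × 10^5 conidia/mL, harvested from 7-day PDA cultures and filtered) against F. oxysporum, F. proliferatum and F. solani at 0.3, 3 and 30 µM. Plates were held at 24 ± 1 °C under a 12 h photoperiod. Growth was read at 620 nm at 24, 48 and 72 h and reported as percent inhibition from mean absorbance with standard error.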

Fusarium proliferatum [5] = assay: Antimicrobial activity against Fusarium proliferatum at 30 uM after 48 hrs by microtiter assay; type: functional; how it was run: as §3
ACHN = assay: Cytotoxicity against human ACHN cells; type: functional; how it was run: as §2
A549 = assay: Cytotoxicity against human A549 cells; type: functional; how it was run: as §2
HCC 2998 = assay: Cytotoxicity against human HCC2998 cells; type: functional; how it was run: as §2
Fusarium proliferatum [6] = assay: Antimicrobial activity against Fusarium proliferatum at 30 uM after 72 hrs by microtiter assay; type: functional; how it was run: as §3
Fusarium oxysporum [7] = assay: Antimicrobial activity against Fusarium oxysporum at 30 uM after 72 hrs by microtiter assay; type: functional; how it was run: as §3
Fusarium oxysporum [8] = assay: Antimicrobial activity against Fusarium oxysporum at 0.3 uM after 48 hrs by microtiter assay; type: functional; how it was run: as §3
HT-29 = assay: Cytotoxicity against human HT29 cells; type: functional; how it was run: as §2
Fusarium solani [9] = assay: Antimicrobial activity against Fusarium solani at 3 uM after 48 hrs by microtiter assay; type: functional; how it was run: as §3
Fusarium oxysporum [10] = assay: Antimicrobial activity against Fusarium oxysporum at 3 uM after 72 hrs by microtiter assay; type: functional; how it was run: as §3
HCT-15 = assay: Cytotoxicity against human HCT15 cells; type: functional; how it was run: as §2
Fusarium solani [11] = assay: Antimicrobial activity against Fusarium solani at 0.3 uM after 72 hrs by microtiter assay; type: functional; how it was run: as §3
Fusarium proliferatum [12] = assay: Antimicrobial activity against Fusarium proliferatum at 0.3 uM after 72 hrs by microtiter assay; type: functional; how it was run: as §3
Fusarium proliferatum [13] = assay: Antimicrobial activity against Fusarium proliferatum at 3 uM after 48 hrs by microtiter assay; type: functional; how it was run: as §3
NCI-H322M = assay: Cytotoxicity against human NCI-H322M cells; type: functional; how it was run: as §2
Leishmania donovani = assay: Antiparasitic activity against Leishmania donovani; type: functional, organism-based
Fusarium oxysporum [14] = assay: Antimicrobial activity against Fusarium oxysporum at 30 uM after 48 hrs by microtiter assay; type: functional; how it was run: as §3
[15] = system: Mycobacterium tuberculosis; assay: Antibacterial activity against Mycobacterium tuberculosis H37Rv at 16 ug/mL by micro plate alamar blue assay; type: functional
How it was run: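 M. tuberculosis H37Rv ATCC 27294 grown in BACTEC 12B medium; microplate Alamar blue assay (MABA). Primary screen at a single concentration of 16 µg/mL, read as percent inhibition.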

[16] = system: Mycobacterium intracellulare; assay: Antimicrobial activity against Mycobacterium intracellular ATCC 23068; type: functional, organism-based
SK-OV-3 = assay: Cytotoxicity against human SK-OV3 cells; type: functional; how it was run: as §2
KM12 = assay: Cytotoxicity against human KM12 cells; type: functional; how it was run: as §2
Candida albicans = assay: Antimicrobial activity against Candida albicans ATCC 90028; type: functional, organism-based
COLO 205 = assay: Cytotoxicity against human COLO205 cells; type: functional; how it was run: as §2
UACC-257 = assay: Cytotoxicity against human UACC257 cells; type: functional; how it was run: as §2
T47D = assay: Cytotoxicity against human T47D cells; type: functional; how it was run: as §2
Fusarium solani [17] = assay: Antimicrobial activity against Fusarium solani at 30 uM after 48 hrs by microtiter assay; type: functional; how it was run: as §3
SNB-75 = assay: Cytotoxicity against human SNB75 cells; type: functional; how it was run: as §2
Fusarium oxysporum [18] = assay: Antimicrobial activity against Fusarium oxysporum at 0.3 uM after 72 hrs by microtiter assay; type: functional; how it was run: as §3
DU-145 = assay: Cytotoxicity against human DU145 cells; type: functional; how it was run: as §2
Fusarium proliferatum [19] = assay: Antimicrobial activity against Fusarium proliferatum at 3 uM after 72 hrs by microtiter assay; type: functional; how it was run: as §3
[20] = system: Mycobacterium tuberculosis; assay: Antibacterial activity against Mycobacterium tuberculosis H37Rv by micro plate alamar blue assay; type: functional
Aspergillus fumigatus = assay: Antimicrobial activity against Aspergillus fumigatus ATCC 90906; type: functional, organism-based
Fusarium solani [21] = assay: Antimicrobial activity against Fusarium solani at 0.3 uM after 48 hrs by microtiter assay; type: functional; how it was run: as §3
Fusarium solani [22] = assay: Antimicrobial activity against Fusarium solani at 30 uM after 72 hrs by microtiter assay; type: functional; how it was run: as §3
RPMI-8226 = assay: Cytotoxicity against human RPMI8226 cells; type: functional; how it was run: as §2
Fusarium solani [23] = assay: Antimicrobial activity against Fusarium solani at 3 uM after 72 hrs by microtiter assay; type: functional; how it was run: as §3
Fusarium proliferatum [24] = assay: Antimicrobial activity against Fusarium proliferatum at 0.3 uM after 48 hrs by microtiter assay; type: functional; how it was run: as §3
PC-3 = assay: Cytotoxicity against human PC3 cells; type: functional; how it was run: as §2

C/C=C1\NC(=O)[C@H](Cc2ccccc2)NC(=O)[C@@H](C(C)C)NC(=O)[C@@H]([C@@H](C)CC)NC(=O)[C@H](NC(=O)[C@H](NC(=O)[C@H](CCCN)NC(=O)[C@H]2CCCN2C(=O)[C@@H](NC(=O)[C@H](NC(=O)[C@H](NC(=O)[C@@H](NC(=O)CCCC(C)C)C(C)C)C(C)=O)C(C)C)C(C)C)[C@@H](C)CC)[C@@H](C)OC(=O)[C@H](C(C)C)NC1=O
Activity (Fusarium proliferatum [1]): Active | Activity (Fusarium solani [2]): Active | Activity (Fusarium oxysporum [3]): Active

C/C=C1\NC(=O)[C@H](Cc2ccccc2)NC(=O)[C@@H](C(C)C)NC(=O)[C@@H]([C@@H](C)CC)NC(=O)[C@H](NC(=O)[C@H](NC(=O)[C@H](CCCNCc2cccs2)NC(=O)[C@H]2CCCN2C(=O)[C@@H](NC(=O)[C@H](NC(=O)[C@H](NC(=O)[C@@H](NC(=O)CCCC(C)C)C(C)C)[C@H](C)O)C(C)C)C(C)C)[C@@H](C)CC)[C@@H](C)OC(=O)[C@H](C(C)C)NC1=O
Activity (Fusarium proliferatum [1]): Active | Activity (Fusarium solani [2]): Active | Activity (Fusarium oxysporum [3]): Active

C/C=C1\NC(=O)[C@H](Cc2ccccc2)NC(=O)[C@@H](C(C)C)NC(=O)[C@@H]([C@@H](C)CC)NC(=O)[C@H](NC(=O)[C@H](NC(=O)[C@H](CCCNCc2cccs2)NC(=O)[C@H]2CCCN2C(=O)[C@H](NC(=O)[C@@H](NC(=O)[C@@H](NC(=O)[C@H](NC(=O)CCCC(C)C)C(C)C)[C@@H](C)O)C(C)C)C(C)C)[C@@H](C)CC)[C@@H](C)OC(=O)[C@H](C(C)C)NC1=O
MFC (Cryptococcus neoformans): 10 µM (≈ 15.7 µg/mL) | MIC (Cryptococcus neoformans): 5 µM (≈ 7.87 µg/mL) | GI50 (Hs-578T): 427 nM | TGI (Hs-578T): 2130 nM | inhibition at 3 µM (Fusarium oxysporum [4]): 13.7% | inhibition at 30 µM (Fusarium proliferatum [5]): 98.7% | GI50 (ACHN): 1320 nM | TGI (ACHN): 2370 nM | GI50 (A549): 166 nM | GI50 (HCC 2998): 255 nM | TGI (HCC 2998): 971 nM | inhibition at 30 µM (Fusarium proliferatum [6]): 99% | inhibition at 30 µM (Fusarium oxysporum [7]): 99.2% | inhibition at 0.3 µM (Fusarium oxysporum [8]): 0% | GI50 (HT-29): 187 nM | inhibition at 3 µM (Fusarium solani [9]): 47% | inhibition at 3 µM (Fusarium oxysporum [10]): 0% | GI50 (HCT-15): 416 nM | TGI (HCT-15): 1360 nM | inhibition at 0.3 µM (Fusarium solani [11]): 0% | inhibition at 0.3 µM (Fusarium proliferatum [12]): 0% | inhibition at 3 µM (Fusarium proliferatum [13]): 4.8% | GI50 (NCI-H322M): 167 nM | TGI (NCI-H322M): 304 nM | IC90 (Leishmania donovani): 34 µg/mL (≈ 21.6 µM) | inhibition at 30 µM (Fusarium oxysporum [14]): 98.8% | inhibition at 16 µg/mL [15]: 92% | MBC [16]: > 20 µM | MIC [16]: > 20 µM | GI50 (SK-OV-3): 223 nM | TGI (SK-OV-3): 485 nM | GI50 (KM12): 1010 nM | TGI (KM12): 2190 nM | MFC (Candida albicans): 20 µM (≈ 31.5 µg/mL) | MIC (Candida albicans): 10 µM (≈ 15.7 µg/mL) | GI50 (COLO 205): 243 nM | GI50 (UACC-257): 1440 nM | TGI (UACC-257): 2820 nM | GI50 (T47D): 191 nM | TGI (T47D): 394 nM | inhibition at 30 µM (Fusarium solani [17]): 99% | GI50 (SNB-75): 1010 nM | TGI (SNB-75): 2190 nM | inhibition at 0.3 µM (Fusarium oxysporum [18]): 0% | GI50 (DU-145): 144 nM | TGI (DU-145): 292 nM | inhibition at 3 µM (Fusarium proliferatum [19]): 0% | MIC [20]: 15.5 µg/mL (≈ 9.85 µM) | MFC (Aspergillus fumigatus): 20 µM (≈ 31.5 µg/mL) | MIC (Aspergillus fumigatus): 10 µM (≈ 15.7 µg/mL) | inhibition at 0.3 µM (Fusarium solani [21]): 0% | inhibition at 30 µM (Fusarium solani [22]): 99.3% | GI50 (RPMI-8226): 1270 nM | TGI (RPMI-8226): 2760 nM | inhibition at 3 µM (Fusarium solani [23]): 32.9% | inhibition at 0.3 µM (Fusarium proliferatum [24]): 0% | GI50 (PC-3): 228 nM | TGI (PC-3): 665 nM

From ChEMBL document CHEMBL1148762, “Lysosome and HER3 (ErbB3) selective anticancer agent kahalalide F: semisynthetic modifications and antifungal lead-exploration studies” (J Med Chem, 2007)
